IC50, inhibition and Activity data for 4 compounds are collected here from ChEMBL document CHEMBL1138155, “A lactosylated steroid contributes in vivo therapeutic benefits in experimental models of mouse lymphoma and human glioblastoma” (J Med Chem, 2006).

The IC50 is the midpoint of a concentration-inhibition curve. As a reminder, the inhibition is the drop in the measured response relative to a control, in per cent.

Series [1] has as its system U373 MG. Description: Cytotoxicity against human U373 glioblastoma cell line. In kind it is functional, cell-based, U-373MG ATCC. An outline of the steps:
(§1)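 Colorimetric MTT assay on cultured human cancer cells after 3 days of continuous drug exposure. IC50 is the concentration that reduces overall cell-population growth by 50% relative to untreated cells.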

Series [2] concerns A549. Description: Cytotoxicity against human A549 NSCLC cell line. Type of series: functional, cell-based. The method, boiled down:
as §1

Series [3] relates to PC-3. Description: Cytotoxicity against human PC3 prostate cancer cell line. Type of series: functional, cell-based. An outline of the steps: as §1
Series [4] relates to A549. Briefly: Antimigratory activity against human A549 NSCLC cell line at 100 nM after 12h. Type of series: functional. As to conditions: A549, 12 h. An outline of the steps:
(§2)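 Computer-assisted videomicroscopy tracking of living cultured cells, one image every 4 min over 24 h; migration scored as maximum relative distance from origin (MRDO) per cell, read at 12 or 22 h with compound at 100 nM or without (control). Control normalized to 0%. Triplicate analyses, 121–184 cells per condition; mean ± standard error.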

A further series relates to Mus musculus. Briefly: Toxicity in mice at 160 mg/kg, ip 28 days post dose. In kind it is organism-based. Details: dose 160 mg/kg, route intraperitoneal. As to conditions: in vivo, 672 h. The method, boiled down:
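Healthy, non-tumor-grafted mice received a single acute ip dose of 160 mg/kg. Body weight and survival were recorded over at least 28 days after dosing to detect toxic effects.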

In series [5] the test system is U373 MG. Briefly: Antimigratory activity against human U373 glioblastoma cell line at 100 nM after 12h. In kind it is functional, U-373MG ATCC. The method, boiled down:
as §2

The next series has as its system HCT-15. Briefly: Cytotoxicity against human HCT15 colon cancer cell line. In kind it is functional, cell-based. The method, boiled down: as §1
Series [6] concerns PC-3. Description: Antimigratory activity against human PC3 prostate cancer cell line at 100 nM after 22h. Type of series: functional. The following applies: PC-3, 22 h. An outline of the steps:
as §2

The test system of series [7] is A549. Briefly: Antimigratory activity against human A549 NSCLC cell line at 100 nM after 22h. Type of series: functional. The following applies: A549, 22 h. An outline of the steps: as §2
The next series concerns MCF7. Description: Cytotoxicity against human MCF7 breast cancer cell line. Type of series: functional, cell-based. The method, boiled down: as §1
The subject of series [8] is PC-3. Description: Antimigratory activity against human PC3 prostate cancer cell line at 100 nM after 12h. Type of series: functional. As to conditions: PC-3, 12 h. The method, boiled down: as §2
Another series has as its system Hs 683. Description: Cytotoxicity against human Hs683 cancer cell line. Type of series: functional, cell-based. An outline of the steps: as §1
In series [9] the test system is U373 MG. Briefly: Antimigratory activity against human U373 glioblastoma cell line at 100nM after 22h. In kind it is functional, U-373MG ATCC. An outline of the steps: as §2

The structures appear in SMILES notation. Some results are limits rather than exact numbers.

With `COc1ccc(OC)c([C@@H]2C[C@H]3[C@@H]4CC=C5C[C@@H](O[C@@H]6O[C@H](CO[C@H]7O[C@H](CO)[C@@H](O)[C@H](O)[C@H]7O)[C@@H](O)[C@H](O)[C@H]6O)CC[C@]5(C)[C@H]4CC[C@]3(C)[C@H]2[C@H](C)O[C@@H]2O[C@H](CO[C@H]3O[C@H](CO)[C@@H](O)[C@H](O)[C@H]3O)[C@@H](O)[C@H](O)[C@H]2O)c1`, the IC50 with U373 MG [1], with A549 [2], in the series on PC-3 [3], in the series on HCT-15, with MCF7 and in the series on Hs 683 was greater than 10 µM each time. For the same compound, the inhibition at 0.1 µM in the series with A549 [4] is 9%; in the series with U373 MG [5] it was -14%; in the series on PC-3 [6], 10%; with A549 [7], 0%; in the series with PC-3 [8], 8%; in the series on U373 MG [9] it was -9%. In addition, the Activity result in the series on Mus musculus is on record as “Non-toxic”.
Regarding `COc1ccc(OC)c([C@@H]2C[C@H]3[C@@H]4CC=C5C[C@@H](O[C@H]6O[C@@H](C)[C@@H](O)[C@@H](O)[C@@H]6O)CC[C@]5(C)[C@H]4CC[C@]3(C)[C@H]2C(C)=O)c1`, the IC50 in the series with U373 MG [1], in the series with A549 [2], in the series on PC-3 [3], in the series with HCT-15, in the series with MCF7 and in the series on Hs 683 was greater than 10 µM throughout. Moreover, the inhibition at 0.1 µM was -8% in the series on A549 [4]; -25% with U373 MG [5]; -15% in the series with PC-3 [6]; -8% with A549 [7]; -23% in the series with PC-3 [8]; -38% in the series with U373 MG [9]. Moreover, the Activity entry in the series with Mus musculus is on record as “Non-toxic”.
`COc1ccc(OC)c([C@@H]2C[C@H]3[C@@H]4CC=C5C[C@@H](O[C@H]6O[C@H](CO)[C@@H](O[C@@H]7O[C@H](CO)[C@H](O)[C@H](O)[C@H]7O)[C@H](O)[C@H]6O)CC[C@]5(C)[C@H]4CC[C@]3(C)[C@H]2[C@H](C)O[C@H]2O[C@H](CO)[C@@H](O[C@@H]3O[C@H](CO)[C@H](O)[C@H](O)[C@H]3O)[C@H](O)[C@H]2O)c1`: the IC50 in the series with U373 MG [1], in the series on A549 [2], with PC-3 [3], in the series with HCT-15, in the series on MCF7 and in the series on Hs 683 was greater than 10 µM each time. The inhibition at 0.1 µM with A549 [4] was -26%; with U373 MG [5], -12%; in the series with PC-3 [6], 15%; in the series with A549 [7], -12%; in the series on PC-3 [8], 14%; in the series with U373 MG [9], -13%. In the series with Mus musculus, the Activity entry is recorded as “Non-toxic”.
As to `COc1ccc(OC)c([C@@H]2C[C@H]3[C@@H]4CC=C5C[C@@H](O[C@H]6O[C@@H](C)[C@@H](O)[C@@H](O)[C@@H]6O)CC[C@]5(C)[C@H]4CC[C@]3(C)[C@H]2[C@H](C)O[C@H]2O[C@@H](C)[C@@H](O)[C@@H](O)[C@@H]2O)c1`, the IC50 in the series on U373 MG [1], with A549 [2], in the series on PC-3 [3], with HCT-15, in the series on MCF7 and with Hs 683 was greater than 10 µM throughout. For the same compound, the inhibition at 0.1 µM with A549 [4] is -6%; in the series with U373 MG [5], -4%; with PC-3 [6], -45%; in the series on A549 [7], -4%; with PC-3 [8], -41%; in the series with U373 MG [9] it was -4%. Further, the Activity entry in the series on Mus musculus is reported as “Non-toxic”.
